The results in this text go back to the EternaBench riboswitch data.

For the series, the system named is MS2 coat protein. Description: apparent Kd, MS2 coat protein; higher = weaker binding; RNA-MaP array; FMN 200 µM where present. In outline: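 Two titrations, one without ligand and one with constant ligand, were run with SNAP-549-labelled MS2 coat protein from 0.7 or 1.5 nM, doubling to 3 µM. The targets were designs transcribed by stalled E. coli RNA polymerase on Illumina sequencing-chip clusters, in 100 mM Tris-HCl pH 7.5, 80 mM KCl, 4 mM MgCl2, BSA, DTT, yeast tRNA and Tween-20. The apparent Kd is the median of filtered per-cluster binding-curve fits, with green signal normalised to red-channel RNA signal and control-cluster median Fmax.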

Where [1] appears, read: designed as: ON switch for flavin mononucleotide, no ligand.
Where [2] appears, read: ligand present: flavin mononucleotide, designed as: ON switch for flavin mononucleotide.
[3] abbreviates: designed as: OFF switch for flavin mononucleotide, no ligand.
[4] abbreviates: ligand present: flavin mononucleotide, designed as: OFF switch for flavin mononucleotide.

The apparent Kd is the concentration giving half-maximal binding under the conditions of the assay. As to “UACCGCGACAACACGGUAUCACAUGAGGAUCACCCAUGUUCACAGGAUAUGCGAUAGCCAACGAAGCAGAAGGGUGAUUACUUA”, the “apparent Kd” value under setting [1] turned out to be 37.3 nM and the “apparent Kd” value under setting [2] worked out at 263 nM.

As for “CAAGGUACCCAAGGAUAUCCUCACAUGAGGAUCACCCAUGUGUCAGCAAAAGGAGAAGGUGGGUGAAGCUGUCUGCACGCCAAG”, the “apparent Kd” value is 53.3 nM under setting [1] and 4.53 nM under setting [2].

As to “GGUACCAACACAGGAUAUGCUAUCCUUUGGGUAGCAGAAGGGUGAAAACAUGAGGAUCACCCAUGUGGUACCGGGCGUGAGCCC”, the “apparent Kd” value by setting is: under setting [1], 519 nM; under setting [2], 45.4 nM.

Regarding “CCGGAAACGGGUAGCUCACAUGAGGAUCACCCAUGUAAAACACAGGAUAUGGAUCCUAAUUGGAUCCAGAAGGGUGUGAGCUAC”, the “apparent Kd” value is, setting by setting: under setting [1], 40.1 nM; under setting [2], 23.6 nM.

On to “UGGUACUAGGGAGGAUAUGGGAAGAUACAUGAGGAUCACCCAUGUUUAAGAAUGCCGAGAGGCAACUAGAAGGCCCUAUUACCU”, for which the “apparent Kd” value worked out at 365 nM under setting [1] and 20.1 nM under setting [2].

On to “GUCAUGUAAGGAUAUCUUACAUGUGACUUCGGUCACUGUCAAGAGAAGGUACAUGAGGAUCACCCAUGUUCGAC”, for which the “apparent Kd” value runs as follows: under setting [3], 17.2 nM; under setting [4], 21.8 nM.

In the case of “UAACAAAUUGUCAGGAUAUCAUUCCCGGCCCAGAGUGAGAAGGGACAUGAGGAUCACCCAUGUAUGAUUCUCAC”, the “apparent Kd” value by setting is: under setting [3], 16.1 nM; under setting [4], 15.3 nM.

On to “UGUUGUAUUACAGGAUAUCUAUUAUUAUUAUUUAGAGAAGGGUAUUCACAUGAGGAUCACCCAUGUAUAUACGAGGAAGUUGUG”, for which the “apparent Kd” value is, setting by setting: under setting [1], 43.7 nM; under setting [2], 45.5 nM.

For the sequence “GUCAGCUCGUGAGGAUAUACAACACUGCUUCGGCAGUGUAUUAAGUUCACAUGAGGAUCACCCAUGUAGAAGGCACGAGCUGAU”, the “apparent Kd” value came out at 5.56 nM under setting [3] and 6.8 nM under setting [4].

Consider “CUCGGACAUGAGGAUCACCCAUGUGAGGAUAUGGCGCGAUCGUCGAAAGACGAUAGCGCCAGAAGGCACAAAUG”, for which the “apparent Kd” value reads like this: under setting [3], 65.4 nM; under setting [4], 195 nM.

Regarding “CUGAUGUUAGGAUAUCAGGCGCCCGCCACUAGCAGGGCGCAUGAGAAGGGACAUGAGGAUCACCCAUGUAGUAA”, the “apparent Kd” value amounted to 31.6 nM under setting [3] and 54.5 nM under setting [4].

Consider “AAGAAACAUGAGGAUCACCCAUGUCGAGAGAGACGAGGAUAUCUGAAUCGAUUAGAUUACGGAGAAGGCGUGAAAA”, for which the “apparent Kd” value reads like this: under setting [1], 29.4 nM; under setting [2], 23.4 nM.

For “GAAGCACGCAUUAACAUGAGGAUCACCCAUGUGAAAACACGUGAGGAUAUCGAUCUGAAGAAGAUCGAGAAGGCACCGUGCUAA”, the “apparent Kd” value runs as follows: under setting [1], 5.53 nM; under setting [2], 5.11 nM.

“UCUGGUCAAGGAUAUGCGUAAUGUGUUACGGCACGAGGUCUACAUGAGGAUCACCCAUGUAGAAGGUGAUCAGA”: the “apparent Kd” value under setting [3] amounted to 18 nM and the “apparent Kd” value under setting [4] was 17.9 nM.

“UUCUGUGUGUGCUAGGGCUGCACAUGAGGAUCACCCAUGUACAGAAGGUGGACACGCACUGUGGCCAAGGAUAUGUAACAUGUU”: the “apparent Kd” value by setting is: under setting [3], 11.2 nM; under setting [4], 36.2 nM.

As for “AUCAGCUCGUCAGGAUAUACGUCACUGCGUCAGCAGUGUGGCAAGAUCACAUGAGGAUCACCCAUGUAGAAGGGACGAGCUGAU”, the “apparent Kd” value under setting [3] was 21.2 nM and the “apparent Kd” value under setting [4] was determined as 399 nM.

On to “CUUUCAUUUUAGGAUAUCGAGUUGGCGAUAGCUCGAGAAGGGAAUACAUGAGGAUCACCCAUGUCGGGUCACGU”, for which the “apparent Kd” value by setting is: under setting [3], 177 nM; under setting [4], 173 nM.

Take “GUGCACACUCGAGGAUAUCGGAGAGUACUCCUUCGAGAAGGCGAUUCGUGCCGUGUUAUUCUGGACAUGAGGAUCACCCAUGUG”: the “apparent Kd” value reads like this: under setting [1], 125 nM; under setting [2], 39.9 nM.

For the sequence “GUGUAGUCAGGAUAUACAUAGGAAGAGAAGAGAAGAGAAGUACAUGAGGAUCACCCAUGUAGAAGGGACAGUGU”, the “apparent Kd” value is 24.3 nM under setting [3] and 25.1 nM under setting [4].

As for “GGGCCCGGUGUGAGGAUAUGCCCGGGUAAAUUUGGGCAGAAGGCACAUGAGGAUCACCCAUGUAAGCCGGGCCC”, the “apparent Kd” value worked out at 13.9 nM under setting [3] and 13.8 nM under setting [4].

As for “AGCUGUGGCCGAGGAUAUCUAGCUUCAAUAACCGAAAUAUAAUCGGACAUGAGGAUCACCCAUGUAGAGAAGGCGGUCUCAGCA”, the “apparent Kd” value reads like this: under setting [3], 29.6 nM; under setting [4], 29.6 nM.

For “GGUACCAACACAGGAUAUGCAAUCCUUUGGGUUGCAGAAGGGUGAAAACAUGAGGAUCACCCAUGUGGUACCGGGCGUGAGCCC”, the “apparent Kd” value was found to be 473 nM under setting [1] and 39.8 nM under setting [2].

“AAGAUGCGGGUAGGAUAUGGAGAGAAAGAAAGACCAGAAGGAUUGGUCACACAACAUGAGGAUCACCCAUGUGUGUGUUGCGAA”: the “apparent Kd” value amounted to 14.1 nM under setting [3] and 11.9 nM under setting [4].

On to “GGGUACAUCGGAGGAUAUCAUGUAAAUACAUGAGGAUCACCCAUGUCUAUGGAGACAUCGGAGAUUGAGAAGGCCGAUGUACCG”, for which the “apparent Kd” value runs as follows: under setting [1], 14.4 nM; under setting [2], 150 nM.

For the sequence “UUUGUUUAUGCAGGAUAUUGUAUUUUAUUACAUCAAGAAGGGCAUUACAUGAGGAUCACCCAUGUUAUCUUAUGGUUAACUAGU”, the “apparent Kd” value under setting [3] worked out at 20.8 nM and the “apparent Kd” value under setting [4] is 21.3 nM.

As to “UGAUUUCAUGUAGGAUAUGCAUGGCGAAGCUACGCAGAAGGACAUGAGGAUCACCCAUGUUUUAGCGUCUGAGUAUAGAUUCUA”, the “apparent Kd” value by setting is: under setting [3], 140 nM; under setting [4], 158 nM.

In the case of “UUGCUCGUGUGAGGAUAUGCCGCCGUUUCGGCUGCAGAAGGUACUAUAAUACAUGAGGAUCACCCAUGUCUCUGUUGUUUCGUG”, the “apparent Kd” value by setting is: under setting [1], 27.6 nM; under setting [2], 27.1 nM.

As for “UGGUAGUAGGGAGGAUAUGGGAAGAUACAUGAGGAUCACCCAUGUUUAAGAAUGCCGAGAGGCAACUAGAAGGCCCUAGUACCU”, the “apparent Kd” value is, setting by setting: under setting [1], 324 nM; under setting [2], 23.7 nM.

Consider “GUAGCAUACCGAGGAUAUUCAUCCGGAAACGGACAUGAGGAUCACCCAUGUGCAGAAAACUGCUGGGAGAAGGCGGAAUGCUAC”, for which the “apparent Kd” value came to 89.7 nM under setting [1] and 16.9 nM under setting [2].

As to “GGGCUCGGUGUGAGGAUAUCGGGCUCUAAAGGGCUCGAGAAGGCACAUGAGGAUCACCCAUGUAAGUCGGGCUC”, the “apparent Kd” value under setting [3] was found to be 14.8 nM and the “apparent Kd” value under setting [4] stood at 15 nM.

Consider “GCCAUCGUAUGAGGAUAUGCUCCGGUUUCCGGAGCAGAAGGCAUGUCAUAAGACAUGAGGAUCACCCAUGUAGUUAAGAUGGCA”, for which the “apparent Kd” value reads like this: under setting [1], 135 nM; under setting [2], 9.66 nM.

Regarding “GGUGGACAUGAGGAUCACCCAUGUGAGGAUAUCGGCCGGUUCGUGGUGGCUGGCUUCUCGAGAAGGCGCAUAGU”, the “apparent Kd” value reads like this: under setting [3], 55.8 nM; under setting [4], 65.7 nM.

On to “UCGAUGCGAGGAUAUACUAAGGCAACUACUGCAGCUCAAAAACAUGAGGAUCACCCAUGUAGAAGGCGCAUAUA”, for which the “apparent Kd” value runs as follows: under setting [3], 16 nM; under setting [4], 15.4 nM.

In the case of “UGAAAUCAUGUAGGAUAUGCAUGGCGAAGCUACGCAGAAGGACAUGAGGAUCACCCAUGUUCUGGCUACCGAGUUCGGUGGCAA”, the “apparent Kd” value under setting [3] turned out to be 22.1 nM and the “apparent Kd” value under setting [4] was 105 nM.

On to “AAAUAACCUAGCAAAAUUUCCUCACAUGAGGAUCACCCAUGUAGAAGGCUGUCCUAAAAUAGGACAGAGGAUAUACAUGCUAGG”, for which the “apparent Kd” value reads like this: under setting [3], 10.6 nM; under setting [4], 171 nM.

For the sequence “ACUGGUCGAGGAUAUACAUUCGUGCUUCGGCACGUAAGGUCACAUGAGGAUCACCCAUGUAGAAGGCGACCAGU”, the “apparent Kd” value was determined as 40.1 nM under setting [3] and 207 nM under setting [4].

“UUUUAACAUGAGGAUCACCCAUGUGAGGAUAUCGAAAUUUAUAUUAAUAUUUAUUAAUCGAGAAGGCACAUUUU”: the “apparent Kd” value by setting is: under setting [3], 93.7 nM; under setting [4], 122 nM.

Consider “AAUAUGUUGCAGAAGGCUAUAUUGUUGUAGUACCUCAUGACAUGAGGAUCACCCAUGUUUGUGUUGGAGGAUAUGCAAUAUAUU”, for which the “apparent Kd” value is, setting by setting: under setting [3], 7.82 nM; under setting [4], 7.07 nM.

For “CGCAAGUCAGGAUAUUCGACUGGUAAAUCUGUGGAUCAGUAGGAGAAGGGACAUGAGGAUCACCCAUGUUUGUU”, the “apparent Kd” value under setting [3] is 28.6 nM and the “apparent Kd” value under setting [4] came to 31.9 nM.

Take “UGUCGGAGCAGAGGAUAUAUACAUGAGGAUCACCCAUGUAAAGAUCAAAGCUGGAAACAGCAAGUAUAGAAGGCUGCUCCGACA”: the “apparent Kd” value amounted to 120 nM under setting [3] and 295 nM under setting [4].

As to “GAGUGGAAGGCCGCUACAUGAGGAUCACCCAUGUGCUAAGCACAGGAUAUCGCGCUGGCCCGGCGCGAGAAGGGUGACGGCCUU”, the “apparent Kd” value reads like this: under setting [1], 737 nM; under setting [2], 283 nM.

With “UACAUGAGGAUCACCCAUGUUUUGUCGUGUAUGGUAUUUAUCUAGGAUAUCAAUUUACUUAUUUAUGAGAAGGAGAAUAUUAAU”, the “apparent Kd” value is 32.4 nM under setting [3] and 31.3 nM under setting [4].

“GGUACUCAAAGAGUACCAAUACGAACAUGAGGAUCACCCAUGUAGGAUAUGCUACUCAAAGAGUAGCAGAAGGACAUGUGCCUG”: the “apparent Kd” value is, setting by setting: under setting [3], 17.9 nM; under setting [4], 95.1 nM.

As for “AAAUAGGUAGGAUAUACAUGGAUAUACAUUCAUGUGGACCUACAUGAGGAUCACCCAUGUAGAAGGACCUAGUA”, the “apparent Kd” value turned out to be 40.2 nM under setting [3] and 43.7 nM under setting [4].

For “CUCUUGUGAGGAUAUCAGUAGUAAAAAAAUAAAAUUACUACUGAGAAGGCACAUGAGGAUCACCCAUGUACCUU”, the “apparent Kd” value runs as follows: under setting [3], 22.9 nM; under setting [4], 22.7 nM.

For “GCGAUUGCGUAGAAGGUACUAUAAAAUACACUGUAAGGAUAUACAAACAUGAGGAUCACCCAUGUAAAUGGAAUUUGCAAUCGC”, the “apparent Kd” value is 7.8 nM under setting [1] and 6.43 nM under setting [2].

“GGUUUGCGGCAGGAUAUCCAUCCGCGGUGUGGUGGAGAAGGGCUGACAUGAGGAUCACCCAUGUGCGUCCUGUU”: the “apparent Kd” value was found to be 25.1 nM under setting [3] and 30.5 nM under setting [4].

“CCAGCGUAUGUGAGGAUAUGCUGGUCCUUGGAUCAGCAGAAGGCACAUGAGGAUCACCCAUGUGGAAACGUUGG”: the “apparent Kd” value under setting [3] was determined as 18.7 nM and the “apparent Kd” value under setting [4] is 63.5 nM.
